Experimental data published in ChEMBL document CHEMBL3124841, “Discovery of vinyl sulfones as a novel class of neuroprotective agents toward Parkinson's disease therapy” (J Med Chem, 2014).
Calls of active or inactive are those of the source. The rule behind the calls is not given here.

Assays:
[1] = molecular target: T1, Nuclear factor erythroid 2-related factor 2 (Mus musculus) (UniProt Q60795); experiment: Induction of Nrf2-dependent GCLC gene expression in mouse CATH.a cells at 0.1 uM after 6 hrs by RT-PCR analysis; type: cell-based
T1 sequence (whole entry): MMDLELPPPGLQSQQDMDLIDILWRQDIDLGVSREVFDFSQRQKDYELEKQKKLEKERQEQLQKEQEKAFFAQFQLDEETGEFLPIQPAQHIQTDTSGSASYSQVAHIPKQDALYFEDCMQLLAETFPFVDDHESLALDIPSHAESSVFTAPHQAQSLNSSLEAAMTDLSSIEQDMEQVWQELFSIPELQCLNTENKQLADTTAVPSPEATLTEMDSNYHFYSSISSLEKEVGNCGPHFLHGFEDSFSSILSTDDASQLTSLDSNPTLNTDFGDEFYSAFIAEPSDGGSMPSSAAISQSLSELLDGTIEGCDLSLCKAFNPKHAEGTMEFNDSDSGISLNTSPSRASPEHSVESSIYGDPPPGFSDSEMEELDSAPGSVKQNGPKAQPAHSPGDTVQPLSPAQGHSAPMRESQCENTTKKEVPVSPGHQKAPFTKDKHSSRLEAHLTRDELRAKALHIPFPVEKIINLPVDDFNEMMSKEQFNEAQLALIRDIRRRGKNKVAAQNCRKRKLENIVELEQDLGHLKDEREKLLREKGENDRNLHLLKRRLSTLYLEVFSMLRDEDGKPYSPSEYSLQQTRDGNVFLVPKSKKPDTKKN
Summary of the method: (§1)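 CATH.a cells grown in RPMI 1640 with 8% horse serum and 4% FBS, exposed to graded concentrations for 6 h. mRNA analysed by RT-PCR with gene-specific primers, products run on 1% agarose gel, band densitometry normalized to GAPDH. At least duplicate cultures; fold induction versus untreated control ± SEM.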

Mus musculus [2] = experiment: Effect on DAergic neurons in C57Bl/6 mouse SN at 10 mg/kg/day, po for 3 days by immunohistochemistry; type: ADME, organism-based; set-up: route oral; settings: in vivo, 72 h
Summary of the method: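 Male C57Bl/6 mice (23−25 g, n = 10/group) dosed orally at 10 mg/kg/day for 3 days, vehicle N-methyl-2-pyrrolidone and 20% Tween 80 in saline. MPTP 4 × 20 mg/kg ip 2 h apart, starting 24 h after first oral dose. Perfusion-fixed 7 days after first MPTP; TH immunostaining, nigral cells counted and striatal fibers densitometered on five sections each, 80 μm apart. Expressed as % vehicle control ± SEM.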

[3] = molecular target: T1, Nuclear factor erythroid 2-related factor 2 (Mus musculus); experiment: Induction of Nrf2-dependent NQO1 gene expression in mouse CATH.a cells after 6 hrs by RT-PCR analysis; type: cell-based; summary of the method: as §1
Mus musculus [4] = experiment: Inhibition of motor deficits in MPTP-induced C57Bl/6 mouse parkinson's disease model assessed as improvement in postural balance at 10 mg/kg/day, po for 3 days administered first dose at 24 hrs prior to first injection of 4X 20 mg/kg, ip MPTP challenge measured 6 days after last MPTP injection by hind-limb test; type: functional, organism-based
Summary of the method: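 C57Bl/6 males (n = 10/group), 10 mg/kg/day po for 3 days in N-methyl-2-pyrrolidone/20% Tween 80 saline. MPTP 4 × 20 mg/kg ip at 2 h intervals, begun 24 h after first dose. Six days after last MPTP injection, mice suspended by tail and hindlimb position scored 0−4. Mean ± SEM.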

[5] = molecular target: T1, Nuclear factor erythroid 2-related factor 2 (Mus musculus); experiment: Induction of Nrf2-dependent HO1 protein level in mouse BV-2 cells at 20 uM after 24 hrs by sandwich ELISA; type: cell-based
Summary of the method: (§2)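 Murine BV-2 microglia in DMEM/10% FBS, 2.0 × 10⁴ cells per well, treated at 20 μM for 24 h in triplicate. Lysates in NP-40 Tris buffer (pH 8.0) diluted tenfold; HO-1 measured by sandwich ELISA with HRP-streptavidin and Amplex Red fluorescence (ex 530/em 590 nm). Expressed as % of 0.04% DMSO vehicle control ± SEM; sulforaphane 5 μM as reference.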

Mus musculus [6] = experiment: Inhibition of motor deficits in MPTP-induced C57Bl/6 mouse parkinson's disease model assessed as time taken to climb down at 10 mg/kg/day, po for 3 days administered first dose at 24 hrs prior to first injection of 4X 20 mg/kg, ip MPTP challenge by vertical grid test (reference value: 22.4 +/-3.9 s); type: functional
[7] = molecular target: T1, Nuclear factor erythroid 2-related factor 2 (Mus musculus); experiment: Induction of Nrf2-dependent GCLM gene expression in mouse CATH.a cells at 10 uM after 6 hrs by RT-PCR analysis relative to control; type: cell-based; summary of the method: as §1
[8] = molecular target: T1, Nuclear factor erythroid 2-related factor 2 (Mus musculus); experiment: Induction of Nrf2 nuclear translocation in mouse CATH.a cells at 10 uM after 3 hrs by western blot analysis relative to control; type: cell-based
Summary of the method: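 Mouse DAergic CATH.a cells treated at various concentrations for 3 h. Nuclei isolated by hypotonic HEPES buffer/NP-40 lysis, then nuclear proteins extracted in 400 mM NaCl HEPES buffer. Nrf2 Western blot with lamin B as nuclear marker, chemiluminescent detection, densitometry. At least duplicate cultures, expressed as fold induction over untreated control ± SEM.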

[9] = molecular target: T1, Nuclear factor erythroid 2-related factor 2 (Mus musculus); experiment: Induction of Nrf2-dependent NQO1 gene expression in mouse CATH.a cells at 10 uM after 6 hrs by RT-PCR analysis relative to control; type: cell-based; summary of the method: as §1
[10] = molecular target: T1, Nuclear factor erythroid 2-related factor 2 (Mus musculus); experiment: Induction of Nrf2-dependent HO1 protein level in mouse BV-2 cells at 20 uM after 24 hrs by sandwich ELISA relative to control; type: cell-based; summary of the method: as §2
[11] = molecular target: T1, Nuclear factor erythroid 2-related factor 2 (Mus musculus); experiment: Induction of Nrf2-dependent NQO1 protein expression in mouse CATH.a cells at 0.1 uM after 24 hrs by western blot analysis; type: cell-based
Summary of the method: (§3)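 Cells (CATH.a) exposed to graded concentrations for 24 h, lysed in RIPA buffer with protease inhibitors. Equal protein separated on 10% SDS gel, blotted; primary antibodies overnight at 4 °C, HRP secondary, chemiluminescence. Densitometry normalized to β-actin. At least duplicate cultures, fold of untreated control ± SEM.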

[12] = molecular target: T1, Nuclear factor erythroid 2-related factor 2 (Mus musculus); experiment: Induction of Nrf2-dependent HO1 protein expression in mouse CATH.a cells at 0.1 uM after 24 hrs by western blot analysis; type: cell-based; summary of the method: as §3
[13] = molecular target: T1, Nuclear factor erythroid 2-related factor 2 (Mus musculus); experiment: Induction of Nrf2-dependent GCLM protein expression in mouse CATH.a cells after 24 hrs by western blot analysis; type: cell-based; summary of the method: as §3
[14] = molecular target: T1, Nuclear factor erythroid 2-related factor 2 (Mus musculus); experiment: Induction of Nrf2-dependent HO1 gene expression in mouse CATH.a cells at 1 to 10 uM after 6 hrs by RT-PCR analysis relative to control; type: cell-based; summary of the method: as §1
[15] = molecular target: T1, Nuclear factor erythroid 2-related factor 2 (Mus musculus); experiment: Induction of Nrf2-dependent HO1 gene expression in mouse CATH.a cells at 0.1 uM after 6 hrs by RT-PCR analysis; type: cell-based; summary of the method: as §1
[16] = molecular target: T1, Nuclear factor erythroid 2-related factor 2 (Mus musculus); experiment: Induction of Nrf2-dependent GCLC protein expression in mouse CATH.a cells after 24 hrs by western blot analysis; type: cell-based; summary of the method: as §3
Mus musculus [17] = experiment: Inhibition of motor deficits in MPTP-induced C57Bl/6 mouse parkinson's disease model assessed as total time taken on grid apparatus at 10 mg/kg/day, po for 3 days administered first dose at 24 hrs prior to first injection of 4X 20 mg/kg, ip MPTP challenge by vertical grid test (reference value: 34.8 +/-5.4s); type: functional
[18] = molecular target: T1, Nuclear factor erythroid 2-related factor 2 (Mus musculus); experiment: Induction of Nrf2-dependent GCLM protein expression in mouse CATH.a cells at 0.1 uM after 24 hrs by western blot analysis; type: cell-based; summary of the method: as §3

- Activity [1]: inactive
- Activity [3]: Dose-dependent effect
- Activity [5]: 382%
- fold change (FC) [7]: 2.56
- fold change (FC) [8]: 3.5
- fold change (FC) [9]: 5.67
- fold change (FC) [10]: 3.8
- Activity [11]: inactive
- Activity [12]: inactive
- Activity [13]: Dose-dependent effect
- fold change (FC) [14]: 3
- Activity [15]: inactive
- Activity [16]: Dose-dependent effect
- Activity [18]: inactive
SMILES: COc1ccccc1S(=O)(=O)/C=C/c1ccccc1Cl
- Activity (Mus musculus [2]): Non-toxic
- inhibition (Mus musculus [4]): Active
- Time (Mus musculus [6]): 6.3 s
- Time (Mus musculus [17]): 10.3 s
